Experimental data from PMC4331064 (Investigational new drugs, 2010).

Experiments:
[1] = Phase I plasma pharmacokinetics of ENMD-1198 in cancer patients
[2] = tested on: patients with advanced cancer; test: Phase I dose-escalation safety and tolerability; type: in vivo, human
Procedure, shortened: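 Single-center oral once-daily escalation. Part A used 3+3 cohorts starting at 1/12th of the allometrically scaled rat LOAEL. Part B used single-patient cohorts, expanded to 3+3 after ≥Grade 2 drug-related toxicity in cycle 1. AEs were graded by NCI CTCAE v3. DLT was a treatment-related Grade ≥3 nonhematologic or Grade ≥4 hematologic cycle-1 AE. MTD was the next lower dose after ≥2 DLTs in a cohort.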

[3] = single oral dose 425 mg/m^2/day, n=5

COc1cc2c(cc1C(N)=O)CC[C@@H]1[C@@H]2CC[C@]2(C)C=CC[C@@H]12 [ENMD-1198, 2-methoxyestra-1,3,5(10)16-tetraene-3-carboxamide]
Accumulation after multiple doses ([1]; human, in vivo): 3 fold | Dose proportionality of plasma exposures ([1]; human, in vivo): increased proportionally with dose | Mean terminal half-life ([1]; human, in vivo): 15 h | Tmax ([1]; human, in vivo, po): 1 to 2 h | AUC0–24hr ([1]; human, in vivo, po, 5 mg/m2): 312.35 ± 175.38 ng·h/mL | Cmax ([1]; human, in vivo, po, 5 mg/m2): 68.75 ± 48.50 ng/mL | Half-life ([1]; human, in vivo, po, 5 mg/m2): 12.16 ± 4.22 h | Tmax ([1]; human, in vivo, po, 5 mg/m2): 1.25 ± 0.50 h | AUC0–24hr ([1]; human, in vivo, po, 10 mg/m2): 1073.83 ± 156.28 ng·h/mL | Cmax ([1]; human, in vivo, po, 10 mg/m2): 141.20 ± 28.47 ng/mL | Half-life ([1]; human, in vivo, po, 10 mg/m2): 10.57 ± 4.42 h | Tmax ([1]; human, in vivo, po, 10 mg/m2): 1.67 ± 0.58 h | AUC0–24hr ([1]; human, in vivo, po, 20 mg/m2): 2138.07 ± 384.60 ng·h/mL | Cmax ([1]; human, in vivo, po, 20 mg/m2): 418.66 ± 72.53 ng/mL | Half-life ([1]; human, in vivo, po, 20 mg/m2): 11.03 ± 1.85 h | Tmax ([1]; human, in vivo, po, 20 mg/m2): 1.33 ± 0.58 h | AUC0–24hr ([1]; human, in vivo, po, 30 mg/m2): 3914.43 ± 1336.73 ng·h/mL | Cmax ([1]; human, in vivo, po, 30 mg/m2): 677.80 ± 125.78 ng/mL | Half-life ([1]; human, in vivo, po, 30 mg/m2): 19.45 ± 7.66 h | Tmax ([1]; human, in vivo, po, 30 mg/m2): 1.00 ± 0.00 h | AUC0–24hr ([1]; human, in vivo, po, 40 mg/m2): 3616.23 ± 1880.32 ng·h/mL | Cmax ([1]; human, in vivo, po, 40 mg/m2): 675.83 ± 280.76 ng/mL | Half-life ([1]; human, in vivo, po, 40 mg/m2): 8.98 ± 4.22 h | Tmax ([1]; human, in vivo, po, 40 mg/m2): 1.33 ± 0.58 h | AUC0–24hr ([1]; human, in vivo, po, 60 mg/m2): 4901.00 ng·h/mL | Cmax ([1]; human, in vivo, po, 60 mg/m2): 1032.20 ng/mL | Half-life ([1]; human, in vivo, po, 60 mg/m2): 11.82 h | Tmax ([1]; human, in vivo, po, 60 mg/m2): 1.00 h | AUC0–24hr ([1]; human, in vivo, po, 120 mg/m2): 10387.00 ng·h/mL | Cmax ([1]; human, in vivo, po, 120 mg/m2): 1823.10 ng/mL | Half-life ([1]; human, in vivo, po, 120 mg/m2): 10.66 h | Tmax ([1]; human, in vivo, po, 120 mg/m2): 1.00 h | AUC0–24hr ([1]; human, in vivo, po, 180 mg/m2): 14789.00 ng·h/mL | Cmax ([1]; human, in vivo, po, 180 mg/m2): 2904.10 ng/mL | Half-life ([1]; human, in vivo, po, 180 mg/m2): 29.80 h | Tmax ([1]; human, in vivo, po, 180 mg/m2): 1.00 h | AUC0–24hr ([1]; human, in vivo, po, 240 mg/m2): 16277.00 ng·h/mL | Cmax ([1]; human, in vivo, po, 240 mg/m2): 2559.90 ng/mL | Half-life ([1]; human, in vivo, po, 240 mg/m2): 16.15 h | Tmax ([1]; human, in vivo, po, 240 mg/m2): 1.00 h | AUC0–24hr ([1]; human, in vivo, po, 320 mg/m2): 42184.00 ng·h/mL | Cmax ([1]; human, in vivo, po, 320 mg/m2): 3851.00 ng/mL | Half-life ([1]; human, in vivo, po, 320 mg/m2): 9.70 h | Tmax ([1]; human, in vivo, po, 320 mg/m2): 2.00 h | AUC0–24hr ([1]; human, in vivo, po, 550 mg/m2): 45223.33 ± 18198.49 ng·h/mL | Cmax ([1]; human, in vivo, po, 550 mg/m2): 4319.67 ± 2006.78 ng/mL | Half-life ([1]; human, in vivo, po, 550 mg/m2): 17.93 ± 4.11 h | Tmax ([1]; human, in vivo, po, 550 mg/m2): 1.67 ± 0.58 h | AUC0–24hr [1, 3]: 24816.06 ± 14612.08 ng·h/mL | Cmax [1, 3]: 2420.94 ± 1098.82 ng/mL | Half-life [1, 3]: 18.40 ± 13.04 h | Tmax [1, 3]: 6.20 ± 9.96 h | Drug-related Grade 3/4 toxicities ([2]; 5–425 mg/m^2/d dose range): No drug-related Grade 3/4 toxicities | Recommended phase II dose (RP2D) ([2]; oral once daily): 425 mg/m^2/d | Maximum tolerated dose (MTD) ([2]; oral once daily, cancer patients): 425 mg/m^2/day | Life-threatening AEs or treatment-related deaths ([2]; whole study): No life-threatening AEs or treatment-related deaths
